# Data from paper PMC4227816 (Journal of the American Chemical Society, 2014).
# Where a name gives a salt, the structure may show the parent alone.
# Tested on: HIV-1RF challenged T-lymphoblastic CEM-SS cells
# Experiment: XTT anti-HIV-1 cytopathicity assay in CEM-SS cells
# Assay type: cell-based
# In short: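 CEM-SS cells grown in phenol red-free RPMI 1640 with 5% FBS, 2 mM L-glutamine and 50 μg/mL gentamicin. Washed log-phase cells seeded at 5 × 10^3 per well with serial dilutions of compound in DMSO. HIV-1RF diluted to give 80–90% cell kill at 6 days, with parallel uninfected wells for toxicity. Incubated 6 days at 37 °C, viability read by XTT, in triplicate.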
structure (smiles),measurement,value
CC(=O)c1ccc2c(c1)N(CCCN(C)C)c1ccccc1S2 [Acepromazine maleate],protective effect against HIV-1-induced cytopathicity (in words),not protective
